thrombin 1536: thrombin (human) inhibition; AID 1046; inhibition, % at 5 µM; P00734; alpha-thrombin, Boc-VPR-AMC fluorogenic substrate cleavage; actives 0.26% (n = 220,000);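 active = inhibition at or above 40%; inactive = inhibition below 40%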;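 note: 0% = enzyme with no compound and 100% = wells without enzyme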
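Test system: human alpha-thrombin; medium: pH 7.5 Tris-saline with Tween 20; times: reaction at room temperature; signal: AMC fluorescence at 355 nm excitation and 460 nm emission; also added: Boc-VPR-AMC substrate, 15 µM final; dosing: one concentration per compound, 5 µM, with 0.2% DMSO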
FXIIa inh 1536: inhibitors of human coagulation factor XIIa; P00748; purified FXIIa, Boc-QGR-AMC fluorogenic substrate, 2 h; actives 0.3% (n = 220,000); inhibition, % at 5 µM; AID 800; in the data active = inhibition above about 40%;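 note: 0% = enzyme with no compound and 100% = blank without enzyme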
PERK inhibitor: human PERK inhibition, primary cell-based screen; CHO PERK-DD fusion, SEAP luminescence translation reporter; inhibition, % at 5.6 µM; actives 0.17% (n = 220,000); AID 1416;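 active = inhibition above the mean inhibition of all tested compounds plus 3 SD, set separately per screening campaign, cut at about 2.9% in these data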;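 note: PERK kinase domain activated by AP20187 dimerizer at 100 nM; 0% = DMSO with dimerizer and 100% = rapamycin at 8.4 µM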
hK5 inh: blocks human kallikrein 5 protease activity; recombinant hK5, fluorogenic AMC substrate cleavage; inhibition, % at 5 µM; actives 0.59% (n = 210,000);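 active = inhibition of 40% or more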;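 note: 0% = enzyme controls without compound and 100% = no-enzyme blanks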
FXIa inh: inhibitors of human coagulation factor XIa; AID 798; actives 0.14% (n = 220,000); purified FXIa, Boc-Glu-Ala-Arg-AMC fluorogenic substrate; inhibition, % at 5 µM; P03951;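 active = inhibition of at least 40%; inactive = inhibition below 40%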;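 note: fluorescence of freed AMC excited at 355 nm; 0% = enzyme without compound and 100% = no enzyme blank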
Target sequence (P03951 19-387 limits assumed): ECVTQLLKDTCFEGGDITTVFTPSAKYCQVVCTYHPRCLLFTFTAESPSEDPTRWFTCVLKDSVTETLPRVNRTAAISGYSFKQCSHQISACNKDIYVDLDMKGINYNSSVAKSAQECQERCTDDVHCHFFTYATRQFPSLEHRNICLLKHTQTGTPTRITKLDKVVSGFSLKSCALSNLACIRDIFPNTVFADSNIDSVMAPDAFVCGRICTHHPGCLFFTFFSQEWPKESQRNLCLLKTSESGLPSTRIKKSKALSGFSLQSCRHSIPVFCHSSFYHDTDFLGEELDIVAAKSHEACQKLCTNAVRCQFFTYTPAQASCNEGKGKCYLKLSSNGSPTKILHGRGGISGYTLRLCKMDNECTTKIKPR
Target sequence (P03951 388-625 limits assumed): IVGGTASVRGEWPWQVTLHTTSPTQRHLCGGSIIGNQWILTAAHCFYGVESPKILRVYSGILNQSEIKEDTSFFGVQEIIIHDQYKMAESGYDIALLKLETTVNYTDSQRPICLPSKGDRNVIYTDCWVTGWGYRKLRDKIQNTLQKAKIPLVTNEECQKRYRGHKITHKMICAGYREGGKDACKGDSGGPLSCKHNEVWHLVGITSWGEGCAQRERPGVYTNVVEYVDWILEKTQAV
Furin inh: inhibitors of human furin | purified furin, fluorogenic substrate cleavage | P09958 | actives 0.061% (n = 220,000) | inhibition, % at 20 µM or 30 µM; in the data active = inhibition above about 25%
* = called active by the depositor. A selection: hits, their analogues and other compounds. The true share with any hit is near 1.2%.

Screening N/C(=N\NC(=O)c1cccs1)c1cc2cc(Cl)ccc2oc1=O returned thrombin 1536 -2, FXIIa inh 1536 6, PERK inhibitor 0, hK5 inh -7, FXIa inh -2 and Furin inh -27.
Screening Cc1ccccc1C(=O)NC1CCSC1=O (stereo not given) returned thrombin 1536 11, FXIIa inh 1536 23, PERK inhibitor 1, hK5 inh 17, FXIa inh 50* and Furin inh -10.
`CCCCSc1nc2c(cc1C#N)CCC2` gave thrombin 1536 14, FXIIa inh 1536 2, PERK inhibitor 1, hK5 inh 104*, FXIa inh 5 and Furin inh -9.
For Cc1ccc(C)c(N(CC(=O)NC(C)(C)C)C(=O)CNC(=O)c2cccs2)c1 the results were thrombin 1536 -2, FXIIa inh 1536 8, PERK inhibitor 0, hK5 inh 2, FXIa inh -2 and Furin inh -16.
CCc1cc(=O)[nH]c(SCCC(F)=C(F)F)n1 was read as thrombin 1536 -12, FXIIa inh 1536 3, PERK inhibitor 0, hK5 inh 1, FXIa inh -2 and Furin inh -12.
`O=C(NCc1ccco1)C(=O)NCC1OCCN1S(=O)(=O)c1cc(F)ccc1F` (stereo not given) gave thrombin 1536 -4, FXIIa inh 1536 0, PERK inhibitor 0, hK5 inh -4, FXIa inh -2 and Furin inh -14.
For CC(C)Cn1c(S(=O)(=O)O)nc2ccccc21 the results were thrombin 1536 2, FXIIa inh 1536 7, PERK inhibitor 3.5*, hK5 inh 2, FXIa inh 3 and Furin inh -12.
Screening Cc1c(N(C)C(=O)C2CCCN2S(=O)(=O)c2ccccc2)c(=O)n(-c2ccccc2)n1C (stereo not given) returned thrombin 1536 104*, FXIIa inh 1536 6, PERK inhibitor 1, hK5 inh 71*, FXIa inh 4 and Furin inh -14.
Screening CC(C)(C)c1ccc(Oc2ccc(NC(=O)CCCC(=O)O)cn2)cc1 returned thrombin 1536 37, FXIIa inh 1536 47*, PERK inhibitor 1, hK5 inh 34, FXIa inh 26 and Furin inh -5.
For CC(CCc1ccccc1)NC(=O)Cc1ccccc1 (stereo not given) the results were thrombin 1536 -10, FXIIa inh 1536 4, PERK inhibitor 0, hK5 inh -5, FXIa inh -7 and Furin inh -20.
`COc1ccc2nc(C)cc(C(=O)O)c2c1` gave thrombin 1536 -7, FXIIa inh 1536 3, PERK inhibitor 1, hK5 inh -41, FXIa inh -8 and Furin inh 7.
For O=C(NCCc1c[nH]c2ccccc12)/C(=C\c1cccnc1)NC(=O)c1ccccc1Br the results were thrombin 1536 -3, FXIIa inh 1536 6, PERK inhibitor 1, hK5 inh 0, FXIa inh -1 and Furin inh -17.
`C/C=C/C(=O)N1CC2(CC(c3cccc(NC(=O)CCCCC)c3)=NO2)C[C@H]1C(N)=O` (stereo not given in full) gave thrombin 1536 -5, FXIIa inh 1536 0, hK5 inh -2, FXIa inh -2 and Furin inh -25.
Screening CCCCCN1C=CC=C/C1=C\C=C(C#N)C#N returned thrombin 1536 -3, FXIIa inh 1536 6, PERK inhibitor 0, hK5 inh -7, FXIa inh 6 and Furin inh -13.
`Cc1ccc(NC(=O)C2CCN(S(C)(=O)=O)CC2)cc1` gave thrombin 1536 9, FXIIa inh 1536 26, PERK inhibitor 1, hK5 inh 49*, FXIa inh 13 and Furin inh -30.
Screening Cc1ccc(N(CC(=O)NCc2ccc(F)cc2)C(=O)c2csnn2)cc1C returned thrombin 1536 -14, FXIIa inh 1536 -3, PERK inhibitor 0, hK5 inh -4, FXIa inh -2 and Furin inh -25.
`Clc1ccc(-c2csc(N3CCOCC3)n2)cc1` gave thrombin 1536 24, FXIIa inh 1536 38, PERK inhibitor 1, hK5 inh 45*, FXIa inh 48* and Furin inh -13.
COc1ccc(NC(=O)CSc2nc3ccccc3cc2Cc2ccccc2)cc1 was read as thrombin 1536 4, FXIIa inh 1536 21, PERK inhibitor 0, hK5 inh -13, FXIa inh 6 and Furin inh -19.
Screening O=C1CSC(c2cn(-c3ccccc3)nc2-c2cc3ccccc3oc2=O)N1Cc1ccco1 (stereo not given) returned thrombin 1536 -4, FXIIa inh 1536 8, PERK inhibitor -1, hK5 inh 153*, FXIa inh 22 and Furin inh -43.
O=C(c1cccs1)n1nc(-c2cccnc2)nc1NCc1ccco1 was read as thrombin 1536 83*, FXIIa inh 1536 12, PERK inhibitor -1, hK5 inh -6, FXIa inh 17 and Furin inh -16.
OC(CN1C2=NCCN2c2ccccc21)c1ccc(Br)cc1 (stereo not given) was read as thrombin 1536 12, FXIIa inh 1536 1, PERK inhibitor -1, hK5 inh 53*, FXIa inh 7 and Furin inh -28.
`Clc1ccccc1Cc1noc(CN2CCN(Cc3ccccn3)CC2)n1` gave thrombin 1536 -6, FXIIa inh 1536 8, PERK inhibitor 0, hK5 inh 2, FXIa inh 5 and Furin inh -27.
`C=CCNC(=O)/C(C#N)=C\c1cc(Cl)c(O)c(OCC)c1` gave thrombin 1536 48*, FXIIa inh 1536 8, PERK inhibitor 0, hK5 inh 52*, FXIa inh 8 and Furin inh -10.
`CC(C)C(NC=C1C(=O)OC(C)(C)OC1=O)C(=O)O` (stereo not given) gave thrombin 1536 3, FXIIa inh 1536 11, PERK inhibitor 0, hK5 inh -1, FXIa inh 3 and Furin inh -24.
Screening CC1CN(c2nc3ccccc3nc2C(C#N)C(=O)OC2CCCCC2)CC(C)O1 (stereo not given) returned thrombin 1536 20, FXIIa inh 1536 1, PERK inhibitor 1, hK5 inh 64*, FXIa inh 12 and Furin inh -17.
CCC(C)NCCOc1ccc(C)cc1[N+](=O)[O-] (stereo not given) was read as thrombin 1536 41*, FXIIa inh 1536 23, PERK inhibitor 0, FXIa inh 12 and Furin inh -14.
